Test results: ChEMBL document CHEMBL4400523, “Synthesis of novel pyrido[1,2-c]pyrimidine derivatives with rigidized tryptamine moiety as potential SSRI and 5-HT1A receptor ligands” (Eur J Med Chem, 2019)
Calls of active or inactive are those of the source. The rule behind the calls is not given here.

Tests used:
[1] = molecular target: T1, 5-hydroxytryptamine receptor 1A (Homo sapiens, UniProt P08908); experiment: Displacement of [3H]-8-OH-DPAT from recombinant human 5HT1A receptor expressed in CHO cell membranes measured after 60 mins by microbeta scintillation counting analysis
T1 sequence (P08908 whole entry): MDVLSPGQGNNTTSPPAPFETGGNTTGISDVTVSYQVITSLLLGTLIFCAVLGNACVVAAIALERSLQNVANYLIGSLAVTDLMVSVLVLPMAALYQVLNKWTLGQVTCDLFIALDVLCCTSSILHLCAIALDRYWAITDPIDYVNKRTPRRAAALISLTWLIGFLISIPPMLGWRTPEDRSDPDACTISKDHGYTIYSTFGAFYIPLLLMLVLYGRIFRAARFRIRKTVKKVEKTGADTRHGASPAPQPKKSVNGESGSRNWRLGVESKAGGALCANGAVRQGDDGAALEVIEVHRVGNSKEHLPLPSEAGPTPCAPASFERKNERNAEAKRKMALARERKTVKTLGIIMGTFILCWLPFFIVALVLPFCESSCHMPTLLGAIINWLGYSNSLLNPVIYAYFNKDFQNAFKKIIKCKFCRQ

[2] = molecular target: Sodium-dependent serotonin transporter (Rattus norvegicus, UniProt P31652); experiment: Displacement of [3H]-citalopram from SERT in rat cortex tissue measured after 60 mins by microbeta scintillation counting analysis
Chain of Sodium-dependent serotonin transporter (P31652 whole entry): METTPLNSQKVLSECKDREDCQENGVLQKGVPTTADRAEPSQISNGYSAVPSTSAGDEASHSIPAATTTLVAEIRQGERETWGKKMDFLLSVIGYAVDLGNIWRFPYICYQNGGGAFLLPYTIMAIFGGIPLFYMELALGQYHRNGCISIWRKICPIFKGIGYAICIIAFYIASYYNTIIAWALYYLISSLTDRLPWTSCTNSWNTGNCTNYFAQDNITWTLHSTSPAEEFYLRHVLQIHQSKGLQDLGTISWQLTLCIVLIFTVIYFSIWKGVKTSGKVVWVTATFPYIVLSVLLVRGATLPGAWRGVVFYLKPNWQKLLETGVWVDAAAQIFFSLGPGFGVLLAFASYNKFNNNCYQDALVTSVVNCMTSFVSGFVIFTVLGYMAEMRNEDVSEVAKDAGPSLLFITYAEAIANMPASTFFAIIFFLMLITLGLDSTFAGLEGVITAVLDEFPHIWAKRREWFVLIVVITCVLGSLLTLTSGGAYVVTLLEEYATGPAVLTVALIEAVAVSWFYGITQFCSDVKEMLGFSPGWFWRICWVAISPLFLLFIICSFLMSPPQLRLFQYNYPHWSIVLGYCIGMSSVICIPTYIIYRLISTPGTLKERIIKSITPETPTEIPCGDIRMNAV
In short: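 Rat cortex tissue suspension with 1.0 nM [3H]-citalopram in 50 mM Tris pH 7.7, 150 mM NaCl, 5 mM KCl. Incubated 60 min at 24 °C, in duplicate. GF/B filtration, scintillation counting. One-site fit, Ki via Cheng–Prusoff with in-house Kd.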

Mus musculus [3] = experiment: Induction of hypothermia in CD-1 mouse assessed as change in body temperature at 20 mg/kg, ip measured after 60 mins by thermometric method; type: functional, organism-based
In short: (§1)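 Male CD-1 mice (23–40 g), 6–8 per dose, given compound ip in 10% aqueous DMSO (10 mL/kg). Rectal temperature was read by thermometer 30, 60, 90 and 120 min after dosing. Results are expressed as change from basal temperature at experiment start. Analysis by Dunnett's test.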

Mus musculus [4] = experiment: Induction of hypothermia in CD-1 mouse assessed as change in body temperature at 5 mg/kg, ip measured after 90 mins by thermometric method; type: functional, organism-based; in short: as §1
Mus musculus [5] = experiment: Induction of hypothermia in CD-1 mouse assessed as change in body temperature at 20 mg/kg, ip measured after 120 mins by thermometric method; type: functional, organism-based; in short: as §1
[6] = Half life in human liver microsomes at 1 uM by LC-MS analysis; type: ADME, Microsome
In short: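 Compound at 1 μM incubated at 37 °C with 1 mg/mL pooled human liver microsomes and 100 μM NADPH in 0.1 M potassium phosphate pH 7.4, after 5-min preincubation. Samples taken at 0, 5, 10, 15, 30 min and quenched in ice-cold acetonitrile with buspirone internal standard. No-NADPH controls were run. Parent measured by LC-ESI(+)-MS of [M+H+]; half-life reported.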

D(2) dopamine receptor = D(2) dopamine receptor (Homo sapiens, UniProt P14416); experiment: Displacement of [3H]-raclopride from recombinant human D2 receptor expressed in HEK293 cells measured after 1 hr by microbeta scintillation counting analysis; type: cell-based
Chain of D(2) dopamine receptor (P14416 whole entry): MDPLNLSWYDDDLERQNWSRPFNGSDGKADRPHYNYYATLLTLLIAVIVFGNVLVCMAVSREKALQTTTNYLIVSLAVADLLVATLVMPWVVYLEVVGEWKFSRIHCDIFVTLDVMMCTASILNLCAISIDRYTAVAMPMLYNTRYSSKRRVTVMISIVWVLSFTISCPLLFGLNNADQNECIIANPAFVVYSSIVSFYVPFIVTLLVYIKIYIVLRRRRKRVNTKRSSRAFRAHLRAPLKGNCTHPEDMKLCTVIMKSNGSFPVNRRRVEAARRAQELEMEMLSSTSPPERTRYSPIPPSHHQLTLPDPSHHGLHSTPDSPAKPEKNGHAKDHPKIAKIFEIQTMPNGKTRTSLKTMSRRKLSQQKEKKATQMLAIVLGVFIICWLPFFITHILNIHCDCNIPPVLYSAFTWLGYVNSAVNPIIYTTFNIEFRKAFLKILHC

Mus musculus [7] = experiment: Induction of hypothermia in CD-1 mouse assessed as change in body temperature at 20 mg/kg, ip measured after 30 mins by thermometric method; type: functional, organism-based; in short: as §1
Mus musculus [8] = experiment: Inhibition of 8-OH-DPAT-induced hypothermia in CD-1 mouse assessed change in body temperature at 20 mg/kg, ip measured after 15 mins by thermometric method (reference value: -1.9 +/- 0.2 deg C); type: functional, organism-based
Mus musculus [9] = experiment: Inhibition of 8-OH-DPAT-induced hypothermia in CD-1 mouse assessed change in body temperature at 20 mg/kg, ip measured after 30 mins by thermometric method (reference value: -2.4 +/- 0.2 deg C); type: functional, organism-based
Mus musculus [10] = experiment: Induction of hypothermia in CD-1 mouse assessed as change in body temperature at 5 mg/kg, ip measured after 30 mins by thermometric method; type: functional, organism-based; in short: as §1
Mus musculus [11] = experiment: Induction of hypothermia in CD-1 mouse assessed as change in body temperature at 5 mg/kg, ip measured after 120 mins by thermometric method; type: functional, organism-based; in short: as §1
Mus musculus [12] = experiment: Inhibition of 8-OH-DPAT-induced hypothermia in CD-1 mouse assessed change in body temperature at 20 mg/kg, ip measured after 45 mins by thermometric method (reference value: -2.6 +/- 0.2 deg C); type: functional, organism-based
Mus musculus [13] = experiment: Inhibition of 8-OH-DPAT-induced hypothermia in CD-1 mouse assessed change in body temperature at 20 mg/kg, ip measured after 60 mins by thermometric method (reference value: -2.4 +/- 0.3 deg C); type: functional, organism-based
[14] = molecular target: 5-hydroxytryptamine receptor 2A (Homo sapiens, UniProt P28223); experiment: Displacement of [3H]-ketanserin from recombinant human 5HT2A receptor expressed in HEK293 cells measured after 1.5 hrs by microbeta scintillation counting analysis; type: cell-based
Chain of 5-hydroxytryptamine receptor 2A (P28223 whole entry): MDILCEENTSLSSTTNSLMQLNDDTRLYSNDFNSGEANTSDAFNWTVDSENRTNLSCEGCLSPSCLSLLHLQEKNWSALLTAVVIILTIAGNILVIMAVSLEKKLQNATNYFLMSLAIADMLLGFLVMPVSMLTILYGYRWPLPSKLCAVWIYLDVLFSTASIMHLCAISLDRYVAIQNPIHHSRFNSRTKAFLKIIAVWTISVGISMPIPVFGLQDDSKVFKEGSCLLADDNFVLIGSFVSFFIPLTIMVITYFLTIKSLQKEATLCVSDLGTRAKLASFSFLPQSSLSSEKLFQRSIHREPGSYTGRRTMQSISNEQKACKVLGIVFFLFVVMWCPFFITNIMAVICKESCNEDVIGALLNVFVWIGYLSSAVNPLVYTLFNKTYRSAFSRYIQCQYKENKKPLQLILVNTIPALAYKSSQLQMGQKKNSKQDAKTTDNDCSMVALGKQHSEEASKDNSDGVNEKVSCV

Mus musculus [15] = experiment: Induction of hypothermia in CD-1 mouse assessed as change in body temperature at 20 mg/kg, ip measured after 90 mins by thermometric method; type: functional, organism-based; in short: as §1
[16] = molecular target: 5-hydroxytryptamine receptor 7 (Homo sapiens, UniProt P34969); experiment: Displacement of [3H]-5-CT from recombinant human 5HT7 receptor expressed in HEK293 cells measured after 1 hr by microbeta scintillation counting analysis; type: cell-based
Chain of 5-hydroxytryptamine receptor 7 (P34969 whole entry): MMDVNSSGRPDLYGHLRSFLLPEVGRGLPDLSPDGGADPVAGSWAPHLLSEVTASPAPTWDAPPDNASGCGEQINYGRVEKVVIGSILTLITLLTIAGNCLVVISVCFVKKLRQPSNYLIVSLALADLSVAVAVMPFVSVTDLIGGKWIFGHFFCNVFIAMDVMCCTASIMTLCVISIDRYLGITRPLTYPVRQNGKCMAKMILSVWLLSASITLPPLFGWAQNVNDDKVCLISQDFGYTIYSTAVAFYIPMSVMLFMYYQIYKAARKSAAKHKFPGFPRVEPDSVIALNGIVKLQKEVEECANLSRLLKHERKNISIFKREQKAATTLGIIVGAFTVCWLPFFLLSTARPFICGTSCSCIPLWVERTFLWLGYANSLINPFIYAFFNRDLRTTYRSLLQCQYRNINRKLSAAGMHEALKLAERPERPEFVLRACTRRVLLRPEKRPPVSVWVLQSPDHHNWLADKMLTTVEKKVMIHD

Mus musculus [17] = experiment: Induction of hypothermia in CD-1 mouse assessed as change in body temperature at 5 mg/kg, ip measured after 60 mins by thermometric method; type: functional, organism-based; in short: as §1
[18] = molecular target: 5-hydroxytryptamine receptor 6 (Homo sapiens, UniProt P50406); experiment: Displacement of [3H]-LSD from recombinant human 5HT6 receptor expressed in HEK293 cells measured after 1 hr by microbeta scintillation counting analysis; type: cell-based
Chain of 5-hydroxytryptamine receptor 6 (P50406 whole entry): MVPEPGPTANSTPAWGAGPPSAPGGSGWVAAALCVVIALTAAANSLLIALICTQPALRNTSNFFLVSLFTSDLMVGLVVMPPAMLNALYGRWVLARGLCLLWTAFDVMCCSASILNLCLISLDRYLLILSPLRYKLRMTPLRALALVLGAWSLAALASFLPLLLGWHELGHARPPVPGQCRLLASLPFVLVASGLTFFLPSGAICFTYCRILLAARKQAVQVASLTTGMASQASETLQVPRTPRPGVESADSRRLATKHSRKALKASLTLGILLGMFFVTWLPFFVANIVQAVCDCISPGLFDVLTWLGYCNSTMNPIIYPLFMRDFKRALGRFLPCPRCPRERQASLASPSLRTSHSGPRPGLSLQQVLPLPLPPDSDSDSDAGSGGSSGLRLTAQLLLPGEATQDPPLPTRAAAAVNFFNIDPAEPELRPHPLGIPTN

Mus musculus [19] = experiment: Induction of hypothermia in CD-1 mouse assessed as change in body temperature at 20 mg/kg, ip measured after 30 mins in presence of WAY100635 by thermometric method; type: functional, organism-based
Mus musculus [20] = experiment: Induction of hypothermia in CD-1 mouse assessed as change in body temperature at 20 mg/kg, ip measured after 60 mins in presence of WAY100635 by thermometric method; type: functional, organism-based
Mus musculus [21] = experiment: Antidepressant-like activity in CD-1 mouse assessed as decrease in immobility time at 20 mg/kg, ip measured after 30 mins by forced swim test; type: functional, organism-based
In short: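 Male CD-1 mice (23–40 g), 6–8 per dose, given test agent ip in 10% aqueous DMSO (10 mL/kg) 30 min before test. Mice were placed singly in glass cylinders (25 cm high, 10 cm diameter) holding 20 cm water at 23 °C for 6 min. Immobility (passive floating) was timed over the last 4 min after a 2-min adaptation. Analysis by Dunnett's test.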

| Ki [1] [µM] | Ki [2] [µM] | Structure (SMILES) | also measured |
| --- | --- | --- | --- |
| 0.333 | 0.173 | COc1ccc2[nH]cc(C3CCCN(CCCCn4c(=O)c(-c5ccc(C)cc5)c5ccccn5c4=O)C3)c2c1 (stereo not given) | – |
| 0.053 | 0.24 | O=c1c(-c2ccccc2F)c2ccccn2c(=O)n1CCCCN1CCCC(c2c[nH]c3ccccc23)C1 (stereo not given) | – |
| 0.069 | 0.386 | COc1ccc2[nH]cc(C3CCCN(CCCCn4c(=O)c(-c5ccccc5OC)c5ccccn5c4=O)C3)c2c1 (stereo not given) | – |
| 0.257 | 0.49 | COc1ccc2[nH]cc(C3CCCN(CCCCn4c(=O)c(-c5ccc(Cl)cc5)c5ccccn5c4=O)C3)c2c1 (stereo not given) | – |
| 0.147 | 0.03 | O=c1c(-c2ccc(F)cc2)c2ccccn2c(=O)n1CCCCN1CCCC(c2c[nH]c3ccc(F)cc23)C1 (stereo not given) | – |
| 0.042 | 0.041 | COc1ccc(-c2c(=O)n(CCCCN3CCCC(c4c[nH]c5ccccc45)C3)c(=O)n3ccccc23)cc1 (stereo not given) | deltaT (Mus musculus [3]): 0.3 °C; deltaT (Mus musculus [4]): 0.4 °C; deltaT (Mus musculus [5]): 0.3 °C; deltaT (Mus musculus [19]): -1.4 °C; half-life at 1 µM [6]: 7.4 min; Ki (D(2) dopamine receptor): 1.13 µM; deltaT (Mus musculus [7]): -1.6 °C; deltaT (Mus musculus [10]): 0.3 °C; deltaT (Mus musculus [11]): 0.5 °C; Ki [14]: 0.021 µM; deltaT (Mus musculus [20]): -0.7 °C; deltaT (Mus musculus [15]): 0 °C; Ki [16]: 1.92 µM; deltaT (Mus musculus [17]): 0.4 °C; Ki [18]: 1.71 µM |
| 0.136 | 0.135 | Cc1ccc(-c2c(=O)n(CCCCN3CCCC(c4c[nH]c5ccc(F)cc45)C3)c(=O)n3ccccc23)cc1 (stereo not given) | – |
| 0.218 | 0.115 | O=c1c(-c2ccccc2F)c2ccccn2c(=O)n1CCCCN1CCCC(c2c[nH]c3ccc(F)cc23)C1 (stereo not given) | – |

More lines, now with the values behind:

| Structure (SMILES) | Ki [1] [µM] | Ki [2] [µM] | also measured |
| --- | --- | --- | --- |
| COc1ccc2[nH]cc(C3CCCN(CCCCn4c(=O)c(-c5ccccc5)c5ccccn5c4=O)C3)c2c1 (stereo not given) | 0.261 | 0.248 | – |
| Cc1ccccc1-c1c(=O)n(CCCCN2CCCC(c3c[nH]c4ccc(F)cc34)C2)c(=O)n2ccccc12 (stereo not given) | 0.376 | 0.338 | – |
| Cc1ccc(-c2c(=O)n(CCCCN3CCCC(c4c[nH]c5ccccc45)C3)c(=O)n3ccccc23)cc1 (stereo not given) | 0.063 | 0.207 | – |
| COc1ccc2[nH]cc(C3CCCN(CCCCn4c(=O)c(-c5ccccc5Cl)c5ccccn5c4=O)C3)c2c1 (stereo not given) | 0.176 | 0.459 | – |
| O=c1c(-c2ccccc2)c2ccccn2c(=O)n1CCCCN1CCCC(c2c[nH]c3ccc(F)cc23)C1 (stereo not given) | 0.209 | 0.008 | – |
| O=c1c(-c2ccc(Cl)cc2)c2ccccn2c(=O)n1CCCCN1CCCC(c2c[nH]c3ccc(F)cc23)C1 (stereo not given) | 0.155 | 0.086 | – |
| O=c1c(-c2ccccc2Cl)c2ccccn2c(=O)n1CCCCN1CCCC(c2c[nH]c3ccc(F)cc23)C1 (stereo not given) | 0.378 | 0.255 | – |
| COc1ccc2[nH]cc(C3CCCN(CCCCn4c(=O)c(-c5ccccc5C)c5ccccn5c4=O)C3)c2c1 (stereo not given) | 0.476 | 0.087 | – |
| O=c1c(-c2ccc(Cl)cc2)c2ccccn2c(=O)n1CCCCN1CCCC(c2c[nH]c3ccccc23)C1 (stereo not given) | 0.294 | 0.082 | – |
| COc1ccc2[nH]cc(C3CCCN(CCCCn4c(=O)c(-c5ccc(F)cc5)c5ccccn5c4=O)C3)c2c1 (stereo not given) | 0.281 | 0.192 | – |
| COc1ccccc1-c1c(=O)n(CCCCN2CCCC(c3c[nH]c4ccc(F)cc34)C2)c(=O)n2ccccc12 (stereo not given) | 0.08 | 0.118 | – |
| O=c1c(-c2ccc(F)cc2)c2ccccn2c(=O)n1CCCCN1CCCC(c2c[nH]c3ccccc23)C1 (stereo not given) | 0.046 | 0.046 | deltaT (Mus musculus [3]): 0.5 °C; deltaT (Mus musculus [4]): 0.3 °C; deltaT (Mus musculus [5]): 0.1 °C; half-life at 1 µM [6]: 5.53 min; Ki (D(2) dopamine receptor): 0.963 µM; deltaT (Mus musculus [7]): -0.2 °C; deltaT (Mus musculus [8]): -1.2 °C; deltaT (Mus musculus [9]): -1.2 °C; deltaT (Mus musculus [10]): 0.4 °C; deltaT (Mus musculus [11]): 0.2 °C; deltaT (Mus musculus [12]): -1.3 °C; deltaT (Mus musculus [13]): -1.3 °C; Ki [14]: 0.435 µM; deltaT (Mus musculus [15]): 0.2 °C; Ki [16]: 1.44 µM; deltaT (Mus musculus [17]): 0.4 °C; Ki [18]: 0.697 µM |
| COc1ccc(-c2c(=O)n(CCCCN3CCCC(c4c[nH]c5ccc(F)cc45)C3)c(=O)n3ccccc23)cc1 (stereo not given) | 0.14 | 0.027 | – |
| O=c1c(-c2ccccc2Cl)c2ccccn2c(=O)n1CCCCN1CCCC(c2c[nH]c3ccccc23)C1 (stereo not given) | 0.05 | 0.103 | – |
| COc1ccccc1-c1c(=O)n(CCCCN2CCCC(c3c[nH]c4ccccc34)C2)c(=O)n2ccccc12 (stereo not given) | 0.132 | 0.411 | – |
| COc1ccc2[nH]cc(C3CCCN(CCCCn4c(=O)c(-c5ccccc5F)c5ccccn5c4=O)C3)c2c1 (stereo not given) | 0.13 | 1.67 | – |
| O=c1c(-c2ccccc2)c2ccccn2c(=O)n1CCCCN1CCCC(c2c[nH]c3ccccc23)C1 (stereo not given) | 0.022 | 0.068 | deltaT (Mus musculus [3]): -0.3 °C; deltaT (Mus musculus [4]): -0.5 °C; deltaT (Mus musculus [5]): 0.2 °C; deltaT (Mus musculus [19]): 0 °C; half-life at 1 µM [6]: 6.12 min; Ki (D(2) dopamine receptor): 17.7 µM; deltaT (Mus musculus [7]): -0.9 °C; deltaT (Mus musculus [10]): -0.1 °C; deltaT (Mus musculus [11]): -0.8 °C; Ki [14]: 0.433 µM; deltaT (Mus musculus [20]): 0.1 °C; deltaT (Mus musculus [15]): 0.1 °C; Ki [16]: 1.11 µM; deltaT (Mus musculus [17]): -0.4 °C; Ki [18]: 0.435 µM; Activity (Mus musculus [21]): inactive |
| Cc1ccccc1-c1c(=O)n(CCCCN2CCCC(c3c[nH]c4ccccc34)C2)c(=O)n2ccccc12 (stereo not given) | 0.102 | 0.076 | – |
